From ChEMBL document CHEMBL3396998, “Synthesis and antitubercular evaluation of 4-carbonyl piperazine substituted 1,3-benzothiazin-4-one derivatives” (Bioorg Med Chem Lett, 2015)
Values after ≈ are worked out from the molar mass of the structure shown.

How the values were obtained:
[1] = Aqueous solubility of the compound by HPLC method; assay type: physicochemical; details: water
[2] = Cytotoxicity against African green monkey Vero cells after 72 hrs by MTT assay; assay type: cell-based; details: chlorocebus sabaeus
Outline: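 Vero cells were exposed to each compound over a broad concentration range. Viability was read by MTT, and cytotoxicity was reported as IC50.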

[3] = tested on: Mycobacterium tuberculosis; test: Antitubercular activity against Mycobacterium tuberculosis H37Ra ATCC 25177 by MABA method; assay type: functional
[4] = Ratio of aqueous solubility of BTZ038 to aqueous solubility of the compound by HPLC method; assay type: physicochemical; details: buffer
[5] = Ratio of aqueous solubility of PBTZ169 to aqueous solubility of the compound by HPLC method; assay type: physicochemical; details: buffer

**Q.** Which solubility [1] does the source give for `CC(=O)N1CCN(c2nc(=O)c3cc(C(F)(F)F)cc([N+](=O)[O-])c3s2)CC1` here?
**A.** 83.9 µg/mL (≈ 208 µM)

**Q.** What about the CC50 at 72 h [2] of the same molecule?
**A.** > 125 µM

**Q.** What about the MIC90 [3] of the same molecule?
**A.** > 0.13 µM

**Q.** For `CC(C)(C)C1CCC(C(=O)N2CCN(c3nc(=O)c4cc(C(F)(F)F)cc([N+](=O)[O-])c4s3)CC2)CC1` (stereo not drawn), which solubility [1] is on record?
**A.** < 0.1 µg/mL

**Q.** And the CC50 at 72 h [2]?
**A.** > 125 µM

**Q.** What about the MIC90 [3] of the same molecule?
**A.** 0.004 µM (≈ 0.00211 µg/mL)

**Q.** Which solubility [1] does the source give for `O=c1nc(N2CCN(CC3CCCCC3)CC2)sc2c([N+](=O)[O-])cc(C(F)(F)F)cc12` [MACOZINONE] here?
**A.** 9.07 µg/mL (≈ 19.9 µM)

**Q.** And the CC50 at 72 h [2]?
**A.** > 125 µM

**Q.** What about the MIC90 [3] of the same molecule?
**A.** < 0.004 µM

**Q.** Which results are given for `O=C(c1ccccc1[N+](=O)[O-])N1CCN(c2nc(=O)c3cc(C(F)(F)F)cc([N+](=O)[O-])c3s2)CC1`?
**A.** solubility [1]: 2.15 µg/mL (≈ 4.22 µM); CC50 at 72 h [2]: > 125 µM; MIC90 [3]: 0.13 µM (≈ 0.0662 µg/mL)

**Q.** Which solubility [1] does the source give for `CCc1ccc(C(=O)N2CCN(c3nc(=O)c4cc(C(F)(F)F)cc([N+](=O)[O-])c4s3)CC2)cc1` here?
**A.** < 0.1 µg/mL

**Q.** And the CC50 at 72 h [2]?
**A.** > 125 µM

**Q.** What about the MIC90 [3] of the same molecule?
**A.** 0.031 µM (≈ 0.0153 µg/mL)

**Q.** Which solubility [1] does the source give for `O=C(CC1CCCCC1)N1CCN(c2nc(=O)c3cc(C(F)(F)F)cc([N+](=O)[O-])c3s2)CC1` here?
**A.** 0.12 µg/mL (≈ 0.248 µM)

**Q.** What about the CC50 at 72 h [2] of the same molecule?
**A.** > 125 µM

**Q.** And the MIC90 [3]?
**A.** 0.016 µM (≈ 0.00775 µg/mL)

**Q.** Which results are given for `CC(C)(C)c1ccc(C(=O)N2CCN(c3nc(=O)c4cc(C(F)(F)F)cc([N+](=O)[O-])c4s3)CC2)cc1`?
**A.** solubility [1]: 1.25 µg/mL (≈ 2.4 µM); CC50 at 72 h [2]: > 125 µM; MIC90 [3]: 0.016 µM (≈ 0.00833 µg/mL)

**Q.** What does the source list for `COc1ccccc1C(=O)N1CCN(c2nc(=O)c3cc(C(F)(F)F)cc([N+](=O)[O-])c3s2)CC1`?
**A.** solubility [1]: 13.6 µg/mL (≈ 27.4 µM); CC50 at 72 h [2]: > 125 µM; MIC90 [3]: 0.063 µM (≈ 0.0312 µg/mL)

**Q.** Which solubility [1] does the source give for `COc1ccc(C(=O)N2CCN(c3nc(=O)c4cc(C(F)(F)F)cc([N+](=O)[O-])c4s3)CC2)cc1` here?
**A.** 0.22 µg/mL (≈ 0.445 µM)

**Q.** What about the CC50 at 72 h [2] of the same molecule?
**A.** > 125 µM

**Q.** What about the MIC90 [3] of the same molecule?
**A.** 0.13 µM (≈ 0.0643 µg/mL)

**Q.** Which results are given for `CC(C)CC(=O)N1CCN(c2nc(=O)c3cc(C(F)(F)F)cc([N+](=O)[O-])c3s2)CC1`?
**A.** solubility [1]: 66.3 µg/mL (≈ 149 µM); CC50 at 72 h [2]: > 125 µM; MIC90 [3]: 0.031 µM (≈ 0.0138 µg/mL)

**Q.** What does the source list for `COc1cccc(C(=O)N2CCN(c3nc(=O)c4cc(C(F)(F)F)cc([N+](=O)[O-])c4s3)CC2)c1`?
**A.** solubility [1]: 0.91 µg/mL (≈ 1.84 µM); CC50 at 72 h [2]: > 125 µM; MIC90 [3]: 0.031 µM (≈ 0.0153 µg/mL)

**Q.** With `O=C(c1cccc(F)c1)N1CCN(c2nc(=O)c3cc(C(F)(F)F)cc([N+](=O)[O-])c3s2)CC1` as the molecule, how does the solubility [1] read?
**A.** 0.2 µg/mL (≈ 0.415 µM)

**Q.** And the CC50 at 72 h [2]?
**A.** > 125 µM

**Q.** What about the MIC90 [3] of the same molecule?
**A.** 0.016 µM (≈ 0.00772 µg/mL)

**Q.** Which results are given for `O=C(c1ccccc1F)N1CCN(c2nc(=O)c3cc(C(F)(F)F)cc([N+](=O)[O-])c3s2)CC1`?
**A.** solubility [1]: 3.1 µg/mL (≈ 6.43 µM); CC50 at 72 h [2]: > 125 µM; MIC90 [3]: 0.008 µM (≈ 0.00386 µg/mL)

**Q.** With `CCC(C)C(=O)N1CCN(c2nc(=O)c3cc(C(F)(F)F)cc([N+](=O)[O-])c3s2)CC1` (stereo not drawn) as the molecule, how does the solubility [1] read?
**A.** 104 µg/mL (≈ 234 µM)

**Q.** And the CC50 at 72 h [2]?
**A.** > 125 µM

**Q.** And the Ratio [4]?
**A.** 100

**Q.** And the MIC90 [3]?
**A.** 0.008 µM (≈ 0.00356 µg/mL)

**Q.** What about the Ratio [5] of the same molecule?
**A.** 10

**Q.** Which solubility [1] does the source give for `O=C(C1CC1)N1CCN(c2nc(=O)c3cc(C(F)(F)F)cc([N+](=O)[O-])c3s2)CC1` here?
**A.** 52.9 µg/mL (≈ 123 µM)

**Q.** And the CC50 at 72 h [2]?
**A.** > 125 µM

**Q.** And the MIC90 [3]?
**A.** 0.13 µM (≈ 0.0557 µg/mL)

**Q.** For `O=C(c1ccccc1Cl)N1CCN(c2nc(=O)c3cc(C(F)(F)F)cc([N+](=O)[O-])c3s2)CC1`, which solubility [1] is on record?
**A.** 8.18 µg/mL (≈ 16.4 µM)

**Q.** And the CC50 at 72 h [2]?
**A.** > 125 µM

**Q.** What about the MIC90 [3] of the same molecule?
**A.** 0.016 µM (≈ 0.00798 µg/mL)

**Q.** Which results are given for `O=C(c1ccc(Cl)cc1)N1CCN(c2nc(=O)c3cc(C(F)(F)F)cc([N+](=O)[O-])c3s2)CC1`?
**A.** solubility [1]: 5.19 µg/mL (≈ 10.4 µM); CC50 at 72 h [2]: > 125 µM; MIC90 [3]: 0.016 µM (≈ 0.00798 µg/mL)

**Q.** For `O=C(N1CCN(c2nc(=O)c3cc(C(F)(F)F)cc([N+](=O)[O-])c3s2)CC1)C12CC3CC(CC(C3)C1)C2`, which solubility [1] is on record?
**A.** 2.95 µg/mL (≈ 5.65 µM)

**Q.** And the CC50 at 72 h [2]?
**A.** > 125 µM

**Q.** What about the MIC90 [3] of the same molecule?
**A.** 0.031 µM (≈ 0.0162 µg/mL)

**Q.** With `CCCCC(=O)N1CCN(c2nc(=O)c3cc(C(F)(F)F)cc([N+](=O)[O-])c3s2)CC1` as the molecule, how does the solubility [1] read?
**A.** 42.5 µg/mL (≈ 95.6 µM)

**Q.** What about the CC50 at 72 h [2] of the same molecule?
**A.** > 125 µM

**Q.** What about the MIC90 [3] of the same molecule?
**A.** 0.031 µM (≈ 0.0138 µg/mL)

**Q.** Which results are given for `Cc1ccc(C(=O)N2CCN(c3nc(=O)c4cc(C(F)(F)F)cc([N+](=O)[O-])c4s3)CC2)cc1`?
**A.** solubility [1]: 6.7 µg/mL (≈ 14 µM); CC50 at 72 h [2]: > 125 µM; MIC90 [3]: 0.031 µM (≈ 0.0148 µg/mL)

**Q.** Which results are given for `CSCC(=O)N1CCN(c2nc(=O)c3cc(C(F)(F)F)cc([N+](=O)[O-])c3s2)CC1`?
**A.** solubility [1]: 15.2 µg/mL (≈ 33.8 µM); CC50 at 72 h [2]: > 125 µM; MIC90 [3]: 0.13 µM (≈ 0.0583 µg/mL)

**Q.** What does the source list for `O=C(C1CCC1)N1CCN(c2nc(=O)c3cc(C(F)(F)F)cc([N+](=O)[O-])c3s2)CC1`?
**A.** solubility [1]: 39.3 µg/mL (≈ 88.8 µM); CC50 at 72 h [2]: > 125 µM; MIC90 [3]: 0.031 µM (≈ 0.0137 µg/mL)

**Q.** What does the source list for `O=C(c1ccc(C(F)(F)F)cc1)N1CCN(c2nc(=O)c3cc(C(F)(F)F)cc([N+](=O)[O-])c3s2)CC1`?
**A.** solubility [1]: 7.53 µg/mL (≈ 14.1 µM); CC50 at 72 h [2]: > 125 µM; MIC90 [3]: 0.031 µM (≈ 0.0165 µg/mL)

**Q.** With `CCC(=O)N1CCN(c2nc(=O)c3cc(C(F)(F)F)cc([N+](=O)[O-])c3s2)CC1` as the molecule, how does the solubility [1] read?
**A.** 3.29 µg/mL (≈ 7.9 µM)

**Q.** And the CC50 at 72 h [2]?
**A.** > 125 µM

**Q.** What about the MIC90 [3] of the same molecule?
**A.** 0.016 µM (≈ 0.00666 µg/mL)

**Q.** Which results are given for `COc1ccc(CC(=O)N2CCN(c3nc(=O)c4cc(C(F)(F)F)cc([N+](=O)[O-])c4s3)CC2)cc1`?
**A.** solubility [1]: 2.72 µg/mL (≈ 5.35 µM); CC50 at 72 h [2]: > 125 µM; MIC90 [3]: 0.13 µM (≈ 0.0661 µg/mL)

**Q.** For `CC1COC2(CCN(c3nc(=O)c4cc(C(F)(F)F)cc([N+](=O)[O-])c4s3)CC2)O1` (racemic), which solubility [1] is on record?
**A.** 0.94 µg/mL (≈ 2.18 µM)

**Q.** And the CC50 at 72 h [2]?
**A.** > 125 µM

**Q.** What about the MIC90 [3] of the same molecule?
**A.** 0.004 µM (≈ 0.00173 µg/mL)

**Q.** What does the source list for `CC(C)(C)C(=O)N1CCN(c2nc(=O)c3cc(C(F)(F)F)cc([N+](=O)[O-])c3s2)CC1`?
**A.** solubility [1]: 5.87 µg/mL (≈ 13.2 µM); CC50 at 72 h [2]: > 125 µM; MIC90 [3]: 0.031 µM (≈ 0.0138 µg/mL)

**Q.** For `O=C(c1ccc([N+](=O)[O-])cc1)N1CCN(c2nc(=O)c3cc(C(F)(F)F)cc([N+](=O)[O-])c3s2)CC1`, which solubility [1] is on record?
**A.** 1.67 µg/mL (≈ 3.28 µM)

**Q.** And the CC50 at 72 h [2]?
**A.** > 125 µM

**Q.** What about the MIC90 [3] of the same molecule?
**A.** 0.063 µM (≈ 0.0321 µg/mL)

**Q.** Which results are given for `CCCC(=O)N1CCN(c2nc(=O)c3cc(C(F)(F)F)cc([N+](=O)[O-])c3s2)CC1`?
**A.** solubility [1]: 2.46 µg/mL (≈ 5.72 µM); CC50 at 72 h [2]: > 125 µM; MIC90 [3]: 0.13 µM (≈ 0.056 µg/mL)

**Q.** For `O=C(C1CCCC1)N1CCN(c2nc(=O)c3cc(C(F)(F)F)cc([N+](=O)[O-])c3s2)CC1`, which solubility [1] is on record?
**A.** 5.34 µg/mL (≈ 11.7 µM)

**Q.** What about the CC50 at 72 h [2] of the same molecule?
**A.** 120 µM

**Q.** And the MIC90 [3]?
**A.** 0.016 µM (≈ 0.0073 µg/mL)

**Q.** Which solubility [1] does the source give for `O=C(C1CCCCC1)N1CCN(c2nc(=O)c3cc(C(F)(F)F)cc([N+](=O)[O-])c3s2)CC1` here?
**A.** 3.24 µg/mL (≈ 6.89 µM)

**Q.** And the CC50 at 72 h [2]?
**A.** 88.7 µM

**Q.** What about the MIC90 [3] of the same molecule?
**A.** 0.031 µM (≈ 0.0146 µg/mL)

**Q.** For `O=C(c1ccc(F)cc1)N1CCN(c2nc(=O)c3cc(C(F)(F)F)cc([N+](=O)[O-])c3s2)CC1`, which solubility [1] is on record?
**A.** 1.69 µg/mL (≈ 3.5 µM)

**Q.** And the CC50 at 72 h [2]?
**A.** > 125 µM

**Q.** What about the MIC90 [3] of the same molecule?
**A.** 0.031 µM (≈ 0.015 µg/mL)
